Screening results (PubChem BioAssay)
Only some compounds are listed: those with a hit (about 2.9% of all), similar ones and a draw of the others.
Runt-SMMHC FRET: inhibitors of human RUNX1 Runt domain binding to CBFb-SMMHC | Q01196+Q13951 | Cerulean-Runt/Venus-CBFb-SMMHC FRET ratio 530/480, 1 h | inhibition, % at 20 µM | 220,000 compounds, 0.74% hits | AID 1434;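 active = mean inhibition across duplicate retests at 20 µM reaching about 50%, limit read from the data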;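 note: inhibitors lower the FRET ratio by blocking Runt binding to CBFb-SMMHC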
RBBP9 inh: human RBBP9 hydrolase inhibition; AID 1515; 220,000 compounds, 0.2% hits; inhibition, % at 7.94 µM; O75884; recombinant RBBP9, FP-Rh probe fluorescence polarization;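 active = inhibition above the campaign mean of all tested compounds plus 3 SD, cut at about 14% in these data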
Target sequence (O75884 whole entry, looked up): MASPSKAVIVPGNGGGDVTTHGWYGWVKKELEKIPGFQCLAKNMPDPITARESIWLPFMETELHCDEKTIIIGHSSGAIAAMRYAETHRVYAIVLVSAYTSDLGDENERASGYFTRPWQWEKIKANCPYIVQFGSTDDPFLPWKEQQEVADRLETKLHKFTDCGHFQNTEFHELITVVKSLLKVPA
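Assay system: recombinant human RBBP9; Reagent: Serine-hydrolase probe FP-Rh, 375 nM pre-mixing; Doses: 7.94 µM single dose, 0.794% DMSO; Incubation: 30 min then 45 min, 25 °C; Detection: fluorescence polarization (mP), excitation 525 nm, emission 598 nm; Evaluation: percent inhibition from mP, scaled between DMSO and no-protein wells.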
M18AAP inhibitor: blocks P. falciparum M18 aspartyl aminopeptidase; recombinant PfM18AAP, H-Glu-NHMec fluorogenic cleavage; 290,000 compounds, 1.2% hits; inhibition, % at 7.35 µM; AID 1822;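 active = inhibition above the campaign mean inhibition over all tested compounds plus 3 SD, cut at about 28% in these data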
RanGTP-Imp inh: disruptors of Ran-importin-beta complex formation – biochemical, FRET, CFP-Ran, YFP-importin-beta, homogeneous, primary screen; cell-free CFP-Ran/YFP-importin-beta FRET ratio; inhibition, % (test concentration not listed); 300,000 compounds, 1.1% hits; AID 2216;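 active = more than half of the replicate wells show a fall in the fluorescence ratio signal beyond about 16%, limit read from the data, passing the limit was not always enough; inconclusive = exactly half of the replicate wells pass the set limit; inactive = fewer than half of replicates pass the limit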
Hck-Nef inh: blocks Nef-activated human Hck kinase. Recombinant Hck-YEEI plus Nef, Z-Lyte FRET kinase assay. inhibition, % at 20 µM. 220,000 compounds, 0.68% hits. AID 463187;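 active = Hck-Nef kinase inhibition above about 50%, limit read from the data; inactive = inhibition below that limit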
Target sequence (P08631 whole entry, looked up): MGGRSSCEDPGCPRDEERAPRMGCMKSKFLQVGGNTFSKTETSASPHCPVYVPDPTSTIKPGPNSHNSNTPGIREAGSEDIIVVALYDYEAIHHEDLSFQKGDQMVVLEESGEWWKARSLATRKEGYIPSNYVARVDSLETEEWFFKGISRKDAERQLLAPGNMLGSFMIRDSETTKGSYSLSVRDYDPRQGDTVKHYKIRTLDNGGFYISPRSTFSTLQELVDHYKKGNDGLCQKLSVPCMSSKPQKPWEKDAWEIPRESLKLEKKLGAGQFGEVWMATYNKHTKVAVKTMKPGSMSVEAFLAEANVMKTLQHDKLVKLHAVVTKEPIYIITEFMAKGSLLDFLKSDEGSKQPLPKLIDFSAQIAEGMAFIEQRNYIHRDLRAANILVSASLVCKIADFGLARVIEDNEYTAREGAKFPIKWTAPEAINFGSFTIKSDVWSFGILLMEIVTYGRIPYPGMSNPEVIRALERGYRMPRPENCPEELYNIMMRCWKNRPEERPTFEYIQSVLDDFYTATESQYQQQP
Runt-CBFb FRET: inhibitors of human RUNX1 Runt domain binding to CBFb | Q01196+Q13951 | 220,000 compounds, 0.46% hits | Cerulean-Runt/Venus-CBFb FRET ratio 530/480, 1 h | AID 1496 | inhibition, % at 20 µM;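 active = inhibition over about 50% at 20 µM in the single-dose screen, limit read from the data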
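Assay system: Cerulean-Runt domain fusion protein, energy donor; Signal: fluorescence energy transfer, 422 nm excitation, 530/480 nm emission; Timing: 1 h compound exposure, room temperature; Control set: unlabeled CBFb; Medium: Tris buffer pH 7.5 with salts and BSA; Compound: single test concentration of 20 µM, 1% DMSO final; Probe or stimulus: Venus-CBFb 100 nM.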
Numbers stand for hits; i = inactive; ? = inconclusive; nt = not tested or not shown.

SMILES	Runt-SMMHC FRET	RBBP9 inh	M18AAP inhibitor	RanGTP-Imp inh	Hck-Nef inh	Runt-CBFb FRET
CCOC(=O)N1CCc2c(sc3ncn(C)c(=O)c23)C1	i	i	i	i	i	i
CC1(C)CC(=O)C/C(=N/NC(=O)c2ccc(-c3ccccc3)cc2)C1	i	i	i	24	i	i
CC(C)COc1ccc(/C=C2/Sc3ccccc3C2=O)cc1	i	i	i	43	i	i
Cc1ccc(OCc2cc(C(=O)N(C)Cc3cnn(-c4ccccc4C)c3)no2)cn1	nt	nt	i	i	nt	nt
CC(C)n1cc(/C=N/NC(=O)COc2cccc3cccnc23)c2ccccc21	i	i	i	i	74	i
O=C(O)c1ccc(Cl)c(S(=O)(=O)Nc2ccc3[nH]c(=O)[nH]c3c2)c1	i	i	i	21.9	i	i
COC1CCN(Cc2c(C(=O)N3CCN(C4CCCCC4)CC3)nc3ccccn23)CC1	nt	nt	i	103.9	nt	nt
COc1ccc(NC(=O)CN(C)C(=O)c2ccc(OCc3ccccc3)c(OC)c2)cc1	nt	nt	nt	i	nt	nt
CCN1C=CC2=C(C#N)C(N)C(C#N)(C#N)C(c3ccccc3C(F)(F)F)C2C1 (stereo unspecified)	82.8	i	i	57.7	i	75.7
O=c1[nH]c2cc3c(cc2cc1CN(Cc1nnnn1CC1CCCO1)C1CCCCC1)OCO3 (stereo unspecified)	57	i	i	i	i	i
Fc1ccc(CCNC(=S)Nc2ccc(F)c(Cl)c2)cc1	i	i	i	i	i	i
O=C(CC(=O)Nc1ccc(Br)cc1)Nc1ccc(Br)cc1	nt	nt	i	?	nt	nt
O=C(Nc1ccc2nc(-c3ccco3)c(-c3ccco3)nc2c1)N1CCCCCC1	i	i	i	79.8	i	i
CCN(C1CCS(=O)(=O)C1)S(=O)(=O)c1ccc(OC)c(OC)c1 (stereo unspecified)	nt	nt	nt	i	nt	nt
COC(=O)C1=CN(c2cccc(Cl)c2)C=C(C(=O)OC)C1c1cccc(OC)c1	nt	nt	i	i	nt	nt
COC(=O)c1ccccc1NC(=O)CSc1[nH]c(=O)cc(C)c1C#N	i	i	i	i	i	i
COc1ccc(C(C(=O)NC2CCCC2)N(Cc2cccnc2)C(=O)c2snc(C(N)=O)c2N)cc1OC (stereo unspecified)	nt	nt	i	i	nt	nt
Cc1ccc(S(=O)(=O)NCCn2cnc([N+](=O)[O-])n2)cc1	nt	nt	i	i	nt	nt
Cc1nnc(N/N=C/c2ccc(-c3ccccc3F)o2)n1N	i	i	52	?	i	i
CCc1nc2sc(C(C)=O)c(N)c2c2c1CCCC2	81.0	i	i	28.0	i	i
COc1ccc(OC)c(N(C)S(=O)(=O)c2ccc3c(c2)N(C(C)=O)CCO3)c1	nt	nt	i	i	nt	nt
CC1(C)Cc2c(sc3nc(C4CC4)n(N)c(=O)c23)CO1	i	i	i	i	i	98
O=c1[nH]c(N/N=C\c2ccc3c(c2)OCO3)nc2ccccc12	i	i	i	16	i	i
COc1cccc(CN2C(=O)c3cccc(N)c3C2=O)c1	73.2	i	i	?	i	i
CC(C)Oc1ccc(S(=O)(=O)N2CCOCC2)cc1NC(=O)C1=COCCO1	nt	nt	nt	i	nt	nt
SMILES	Runt-SMMHC FRET	RBBP9 inh	M18AAP inhibitor	RanGTP-Imp inh	Hck-Nef inh	Runt-CBFb FRET
O=C1NC(c2ccc(Br)cc2)Nc2sc3c(c21)CCC3 (stereo unspecified)	i	i	i	i	i	i
COC(=O)C1=CNC=C(C(=O)OC)C1c1cccc(OC)c1	100.4	i	i	i	i	i
Cc1ccc(S(=O)(=O)NCCC(=O)OCc2ccc([N+](=O)[O-])cc2)cc1C	nt	nt	nt	i	nt	nt
CCSc1ccc(-c2nn(-c3ccccc3)cc2/C=C(/C#N)C(=O)NCCCOC)cc1	60	i	i	nt	i	i
CCCCNC(=S)N=Nc1c(O)[nH]c2ccccc12	i	i	i	i	i	i
O=C(Nc1ccc(F)cc1)c1ccc(-n2cncn2)c([N+](=O)[O-])c1	i	i	i	i	i	i
CCN(CC)S(=O)(=O)c1cccc(C(=O)/C=C2/N(C)c3ccccc3C2(C)C)c1	i	i	i	27	i	i
CCCCC1C(C#N)=C(C)NC2=C1C(=O)CC(C)(C)C2 (stereo unspecified)	69	i	i	i	i	i
CC(C(=O)O)N1C(=O)/C(=C/C=C/c2ccco2)SC1=S (stereo unspecified)	i	i	i	i	68.9	nt
CCOC(=O)c1cc(C(=O)OCC)c2cccc(C)n2c1=O	i	i	i	36	i	i
O=C(CSc1nc2nc(-c3cccs3)cc(C(F)(F)F)c2c(=O)[nH]1)C(F)(F)F	nt	nt	i	?	nt	nt
Cc1c(Cl)cn2c(=O)cc(CN(C)Cc3nc4ccccc4c(=O)[nH]3)nc2c1Cl	i	i	i	i	i	i
CCCCc1ccc(NC(=S)N2CCN(C(=O)c3ccco3)CC2)cc1	nt	nt	i	i	nt	nt
Cc1ccc(-n2c(C)cc(/C=N/Nc3ccc([N+](=O)[O-])cn3)c2C)cc1	i	i	i	i	i	i
COc1ccc(CNC(=O)CN(C(=O)CCC(=O)Nc2ccccn2)c2cccc(C)c2C)cc1	nt	nt	i	i	nt	nt
Cc1onc(-c2ccccc2)c1C(=O)NC(=S)NNC(=O)c1ccc(O)cc1O	i	i	30	i	i	i
CC1(C)CC(NC(=O)c2cc(S(=O)(=O)N3CCOCC3)c(Cl)cc2Cl)CC(C)(C)N1	nt	nt	nt	i	nt	nt
CCC(CC)c1nnc(NC(=O)c2cc(C(=O)OC)cc([N+](=O)[O-])c2)s1	i	i	30	i	i	i
CCOc1ccc(CCNC(=O)COC(=O)c2cccnc2OCC)cc1OCC	i	i	i	20	i	i
COC(=O)C1=C(C)N=C2SC(C#N)=C(N)N2C1c1cc(OC)c(OC)c(OC)c1 (stereo unspecified)	i	i	i	i	i	i
O=C(c1ccc(Br)cc1)c1coc2ccc(O)cc12	nt	nt	nt	i	nt	nt
COCCN1CCN(C(=O)c2cc(COc3ccc(Cl)cc3OC)on2)CC1	nt	nt	i	i	nt	nt
CCN(CC(=O)NCc1cccs1)S(=O)(=O)c1ccc(F)c(F)c1F	nt	nt	nt	i	nt	nt
Nc1c(C(=O)NCc2ccccc2)c2nc3ccccc3nc2n1CCCN1CCOCC1	76.0	i	i	100.9	i	78.6
O=C(c1ccco1)N1CCN(c2cc(=O)n(C3CCCCC3)c(=O)[nH]2)CC1	i	i	i	i	i	i
SMILES	Runt-SMMHC FRET	RBBP9 inh	M18AAP inhibitor	RanGTP-Imp inh	Hck-Nef inh	Runt-CBFb FRET
CCN(C(=O)c1cc2c(=O)n3ccccc3nc2n1C)C1CCCCC1	nt	nt	i	?	nt	nt
Cc1cc(-c2csc(NCc3ccccc3)n2)c(C)n1C	i	i	i	nt	65.1	i
CN(C)c1cccc(NC(=O)CCc2ccccc2)c1	i	i	i	i	i	i
O=C(Nc1ccccc1F)c1ccc(CN2CCc3ccccc3C2)cc1	nt	nt	i	?	nt	nt
Cc1cc(NCCCCO)n2c(nc3ccccc32)c1C#N	i	i	i	38	59	i
Cc1ccc(NC(=O)CN2CCC(NC(=O)c3ccccc3F)CC2)cc1C	nt	nt	i	i	nt	nt
Cc1ccccc1-c1nc(CS(=O)(=O)CC(=O)N2CCN(C)CC2)c(C)o1	nt	nt	i	i	nt	nt
